Screening results deposited in PubChem by Columbia University Molecular Screening Center.
This is one part of a sample in which hits are shown more often than they occur.
Insulin prom act – activators of insulin promoter-driven GFP, primary screen, imaging, TRM-6 cells (human fetal islet line), eGFP reporter, cell count | plate-scaled: unstimulated 0, stimulated control 100 | 0.81% of 130,000 active | activation, % at 2 µM;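 active means activation at 2 µM above a set limit, confirmed on inspection of the cell images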;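 further: share of cells whose green reporter signal exceeds an intensity cutoff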
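Assay system: TRM-6 insulin promoter–eGFP reporter cells / Input: 1,000 cells per well / Medium: Low-glucose (5.5 mM) medium with tamoxifen / Also added: tamoxifen inducer, 0.75 µM, in seeding medium / Timing: overnight tamoxifen, then two-day compound incubation at 37 °C / Signal: automated fluorescence imaging of paraformaldehyde-fixed, Hoechst-counterstained cells, green channel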
Starred values were filed as active, the others as inactive; [ ] = remark or other dose.

Results for O=C(O)CCCN1C(=O)C(=O)/C(=C(/O)c2ccccc2)C1/C=C/c1ccccc1 (centres undefined) ?
Insulin prom act: 6

How did Cc1cc(SCC(=O)c2cc(C)n(C)c2C)nc2ccccc12 do in these assays?
Insulin prom act: 0

Results for CC(=O)Nc1ccc(NC(=O)COC(=O)Cc2cccs2)cc1 ?
Insulin prom act: 0

How did CCCc1cc2c(-c3ccccc3)cc(=O)oc2cc1OCc1ccc(C(=O)O)o1 do in these assays?
Insulin prom act: -6

What do the screens show for `COc1ccc(/C=C2\NC(=S)N(CC3CCCO3)C2=O)c(OC)c1C` (centres undefined)?
Insulin prom act: -3

What do the screens show for `COc1ccc(NS(=O)(=O)c2ccc(N3CCCC3)c(NC(=S)Nc3cccc(S(=O)(=O)N(C)C)c3)c2)cc1`?
Insulin prom act: 8

Results for Cc1[nH]nc(Sc2ccccn2)c1[N+](=O)[O-] ?
Insulin prom act: 8

What do the screens show for `O=C(COC(=O)/C=C/c1ccco1)Nc1cccc([N+](=O)[O-])c1`?
Insulin prom act: -9

What do the screens show for `C=CCN1C(=O)c2cccc3c(N4CCCCC4)ccc(c23)C1=O`?
Insulin prom act: 669*

What do the screens show for `Cc1ccccc1OCCCC(=O)Nc1nncs1`?
Insulin prom act: 9

How did CCN(CC)CCCN1C(=O)C(=O)/C(=C(/O)c2ccc(C)cc2)C1c1ccccn1 (centres undefined) do in these assays?
Insulin prom act: 0

What do the screens show for `O=C(CSc1ncnc2c1cnn2CCO)Nc1cccc(C(F)(F)F)c1`?
Insulin prom act: -8

What do the screens show for `CCOCC(=O)Nc1nnc(COC)s1`?
Insulin prom act: -3

What do the screens show for `Cc1nnc(SCc2cccc([N+](=O)[O-])c2)[nH]c1=O`?
Insulin prom act: 7

What do the screens show for `O=c1c2ccccc2nc(-c2ccco2)n1Cc1ccccc1`?
Insulin prom act: 0

How did O=C(O)c1sc2cc(C(F)(F)F)cnc2c1-c1ccccn1 do in these assays?
Insulin prom act: 9

Results for CCCNc1c(NC(C)=O)c(=O)oc2ccccc12 ?
Insulin prom act: 0

What do the screens show for `CCC1CCC(C(=O)NC(CCSC)C(=O)NCCN(CC(C)C)CC(C)C)CC1` (centres undefined)?
Insulin prom act: 193

How did Cc1ccc(C(=O)NCC(=O)NCC(=O)OCC(=O)c2cccs2)cc1 do in these assays?
Insulin prom act: 471*

How did CC(c1ccco1)N(C(=O)c1ccc(C#N)cc1)c1ccccn1 (centres undefined) do in these assays?
Insulin prom act: -7

How did N#Cc1c(NC(=O)c2cccnc2)sc2c1CCC2 do in these assays?
Insulin prom act: 6

How did C=CCn1c(COc2cccc(C)c2)nnc1SCC(=O)c1c[nH]c2c(CC)cccc12 do in these assays?
Insulin prom act: 106

Results for O=[N+]([O-])c1ccc(Cl)c(/C=N/NC(=S)Nc2ccccc2)c1 ?
Insulin prom act: 5

What do the screens show for `Cc1ccc(CSCCNC(=O)c2ccc(Cl)c(S(=O)(=O)N3CCOCC3)c2)cc1`?
Insulin prom act: 142

What do the screens show for `COc1ccc(CCn2c(-n3nc(C)cc3C)nc3c2c(=O)[nH]c(=O)n3C)cc1`?
Insulin prom act: -5

How did N#CCC(=N)N1CCN(c2ccccc2Cl)CC1 do in these assays?
Insulin prom act: 177*

What do the screens show for `COc1ccc(/C=C/C2=NN(Cc3ccccc3)C(=O)CC2)cc1`?
Insulin prom act: 388*

What do the screens show for `CCN(C(=O)CSc1nnc(-c2ccncc2)n1Cc1ccccc1)C1CCS(=O)(=O)C1` (centres undefined)?
Insulin prom act: 7

How did O=C1OCCN1C(=O)[C@H]1[C@H](c2ccc([N+](=O)[O-])cc2)C(c2cccc(Cl)c2)=NN1c1ccccc1 do in these assays?
Insulin prom act: 273*

How did CN1CCN(S(=O)(=O)c2ccc(N(C)CC(=O)Nc3ccc(F)cc3)nc2)CC1 do in these assays?
Insulin prom act: -20

What do the screens show for `Cc1cc(Cl)c(OCCCN2CCCCC2)c(Br)c1`?
Insulin prom act: 146

How did CCc1ccc(N2C(=O)CC(N3CCC(C(=O)OC)CC3)C2=O)cc1 (centres undefined) do in these assays?
Insulin prom act: 543*

What do the screens show for `Cc1nonc1NC(=O)CSc1nc2c(C)cccc2cc1C#N`?
Insulin prom act: 809*

Results for CCN1CCN(C(=S)NC(C)c2ccccc2)CC1 (centres undefined) ?
Insulin prom act: 3

Results for CCNC(=O)c1c(C)nc2ccccn12 ?
Insulin prom act: 0

What do the screens show for `O=C(CCNC(=O)c1ccco1)Nc1ccc(N2CCOCC2)cc1`?
Insulin prom act: -7

Results for CC1(C)Cc2cccc(OCC(=O)Nc3cc(C(F)(F)F)ccc3N3CCOCC3)c2O1 ?
Insulin prom act: 10

How did COCCSc1nnc(NC(=O)c2cc(C(=O)OC)cc([N+](=O)[O-])c2)s1 do in these assays?
Insulin prom act: 7

What do the screens show for `Cc1ccc2c(Cl)cc(Cl)c(OCC(=O)Nc3cc(C)on3)c2n1`?
Insulin prom act: 3

Results for NC(=O)[C@@H]1CCCCNc2c(I)cc([N+](=O)[O-])cc2C(=O)N[C@@H](CCC(=O)O)C(=O)N[C@@H](CO)C(=O)N1 ?
Insulin prom act: -60

How did O=S1(=O)CC(O)C(N2CCCCC2)C1 (centres undefined) do in these assays?
Insulin prom act: 155

How did Cc1c(NC(=O)C(C)OC(=O)[C@@H](NC(=O)c2ccccc2)C(C)C)c(=O)n(-c2ccccc2)n1C (some centres undefined) do in these assays?
Insulin prom act: 5

What do the screens show for `COc1cc(N2CCCC2)c(OC)cc1/C=C1/NC(=S)NC1=O`?
Insulin prom act: 154

How did CC1CCCCN1C(=O)c1ccc(COc2ccc([N+](=O)[O-])cc2)o1 (centres undefined) do in these assays?
Insulin prom act: 380*

How did COc1ccccc1NS(=O)(=O)c1ccc(NC(=O)c2nc3nc(C)cc(C(F)F)n3n2)cc1 do in these assays?
Insulin prom act: 0

How did N#Cc1c2c(nc(N)c1-c1ccccc1)CCCCC2 do in these assays?
Insulin prom act: -9

Results for Cc1nc(OCc2c(C)noc2C)c2ccccc2n1 ?
Insulin prom act: 8

What do the screens show for `O=C(NCc1ccc(Cl)cc1)c1ccc(Br)o1`?
Insulin prom act: -5

What do the screens show for `Cc1[nH]c2ccc(-c3n[nH]c(=S)n3-c3ccccc3)cc2c1C`?
Insulin prom act: -9

How did O=C(O)c1ccc(NCCC2=CCCCC2)c([N+](=O)[O-])c1 do in these assays?
Insulin prom act: 8

What do the screens show for `CC(C)(C)c1ccc(C(=O)N2CCCCCC2=O)cc1`?
Insulin prom act: 585*

How did COC(=O)c1sccc1-c1ccc(C(=O)Nc2cccc(Cl)c2)o1 do in these assays?
Insulin prom act: 80*

What do the screens show for `O=C(COC(=O)C1CC2C=CC1C2)NCc1ccccc1Cl` (centres undefined)?
Insulin prom act: 7

How did Cn1c(CCc2ccccc2)nnc1SCC(=O)N1CCOCC1 do in these assays?
Insulin prom act: 322

What do the screens show for `COc1ccccc1C(C)NC(=O)CCOc1cccc(C)c1` (centres undefined)?
Insulin prom act: -8

Results for COCCCn1cc(C(=O)c2cc(OC)ccc2OCC(=O)N2CCCCC2C)cc(C#N)c1=O (centres undefined) ?
Insulin prom act: 6

Results for CSCC[C@H](NC(=O)CCn1nnc2ccccc2c1=O)C(=O)O ?
Insulin prom act: 150*

Results for CCOC(=O)C1(CCOc2ccccc2)CCN(Cc2ccc3nonc3c2)CC1 ?
Insulin prom act: 0

Results for CC(C)CCNC(=O)CCn1c(=S)oc2ccccc21 ?
Insulin prom act: 0

Results for COCCN1C(=O)/C(=C/c2ccc(N3CCCC3)cc2C)SC1=S ?
Insulin prom act: 456*[fluoresces]

Results for C=CCNC(=O)COc1cc(C)ccc1C ?
Insulin prom act: 0
